One assay deals with HepG2. The assay is described as follows: Cytotoxicity against human HepG2 cells assessed as reduction in cell viability incubated for 48 hrs by WST-1 assay. The conditions noted are these: HepG2, 48 h. (Formazan colour is commonly taken as a measure of viable cells.)
The target in assay [1] is T1, Retinoic acid receptor alpha (Homo sapiens) (UniProt P10276).
T1 sequence (whole entry): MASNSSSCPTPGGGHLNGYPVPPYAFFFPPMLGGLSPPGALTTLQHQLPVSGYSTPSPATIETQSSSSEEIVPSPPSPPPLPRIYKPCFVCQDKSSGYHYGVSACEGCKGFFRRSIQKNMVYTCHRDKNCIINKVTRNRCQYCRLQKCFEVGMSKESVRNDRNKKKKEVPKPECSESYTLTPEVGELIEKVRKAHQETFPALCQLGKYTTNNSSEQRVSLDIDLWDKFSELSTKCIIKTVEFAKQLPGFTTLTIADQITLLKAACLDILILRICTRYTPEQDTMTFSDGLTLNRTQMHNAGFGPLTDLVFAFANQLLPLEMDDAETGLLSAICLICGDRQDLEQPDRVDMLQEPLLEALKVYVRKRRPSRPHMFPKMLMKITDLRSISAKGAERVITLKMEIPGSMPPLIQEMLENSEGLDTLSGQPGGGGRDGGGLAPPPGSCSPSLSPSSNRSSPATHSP
Kind of assay: Agonist activity against human RARalpha in human HEK293T cells co-expressing pFR/pRL-Luc assessed as receptor activation at 10 uM incubated for 14 to 16 hrs by hybrid reporter gene assay relative to bexarotene. Particulars: filed as agonist, time 14-16 hrs. The assay is classed as cell-based. The procedure, abridged: (§1)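 Gal4 hybrid reporter assay in HEK293T cells, seeded 24 h before transfection (Lipofectamine LTX, Opti-MEM) with pFR-Luc, pRL-SV40 and pFA-CMV plasmid carrying the hinge region and LBD of the human receptor. After 5 h, compound added in 0.1% DMSO, with 0.1% DMSO alone as untreated control. Dual-Glo luciferase read after 14−16 h; firefly/renilla normalized; duplicates, ≥2 independent experiments.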

For assay [2], the target named is T2, Oxysterols receptor LXR-beta (Homo sapiens) (UniProt P55055).
T2 sequence (whole entry): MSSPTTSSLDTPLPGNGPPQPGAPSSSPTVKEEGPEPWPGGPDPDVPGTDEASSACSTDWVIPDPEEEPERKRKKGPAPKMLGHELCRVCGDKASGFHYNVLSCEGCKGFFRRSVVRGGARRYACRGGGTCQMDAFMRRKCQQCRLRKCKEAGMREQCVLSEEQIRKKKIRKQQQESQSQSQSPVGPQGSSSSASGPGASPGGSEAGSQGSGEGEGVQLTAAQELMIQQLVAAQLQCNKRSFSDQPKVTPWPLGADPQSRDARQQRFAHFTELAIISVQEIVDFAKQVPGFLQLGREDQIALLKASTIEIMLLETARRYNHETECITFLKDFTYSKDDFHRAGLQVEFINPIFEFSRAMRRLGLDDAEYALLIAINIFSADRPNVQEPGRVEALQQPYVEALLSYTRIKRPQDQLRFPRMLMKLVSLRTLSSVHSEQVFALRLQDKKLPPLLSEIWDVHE
The assay is described as follows: Agonist activity against human LXRbeta in human HEK293T cells co-expressing pFR/pRL-Luc assessed as receptor activation at 10 uM incubated for 14 to 16 hrs by hybrid reporter gene assay relative to bexarotene. The conditions noted are these: filed as agonist, time 14-16 hrs. The format is cell-based. The procedure, abridged:
as §1

Assay [3] addresses T3, Bile acid receptor (Homo sapiens) (UniProt Q96RI1).
T3 sequence (whole entry): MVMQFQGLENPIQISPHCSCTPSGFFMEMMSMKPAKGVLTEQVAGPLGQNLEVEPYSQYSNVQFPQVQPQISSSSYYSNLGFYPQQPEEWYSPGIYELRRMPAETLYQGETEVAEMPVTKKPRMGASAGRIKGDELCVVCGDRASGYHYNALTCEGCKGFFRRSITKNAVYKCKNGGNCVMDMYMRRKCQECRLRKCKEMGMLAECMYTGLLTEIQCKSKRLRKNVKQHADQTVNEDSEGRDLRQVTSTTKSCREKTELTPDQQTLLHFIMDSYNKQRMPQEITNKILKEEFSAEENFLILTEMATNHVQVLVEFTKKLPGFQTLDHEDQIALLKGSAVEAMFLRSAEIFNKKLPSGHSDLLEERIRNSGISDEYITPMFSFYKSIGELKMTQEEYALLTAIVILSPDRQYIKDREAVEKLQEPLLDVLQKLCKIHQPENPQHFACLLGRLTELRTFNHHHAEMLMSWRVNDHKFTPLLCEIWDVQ
The assay is described as follows: Agonist activity against human FXR in human HEK293T cells co-expressing pFR/pRL-Luc assessed as receptor activation at 10 uM incubated for 14 to 16 hrs by hybrid reporter gene assay relative to bexarotene. The assay is classed as cell-based. Particulars: filed as agonist, time 14-16 hrs. The procedure, abridged: as §1
A general note: In a reporter assay the amount or activity of a reporter protein is the signal.

Assay [4] addresses T4, Retinoic acid receptor RXR-gamma (Homo sapiens) (UniProt P48443).
T4 sequence (whole entry): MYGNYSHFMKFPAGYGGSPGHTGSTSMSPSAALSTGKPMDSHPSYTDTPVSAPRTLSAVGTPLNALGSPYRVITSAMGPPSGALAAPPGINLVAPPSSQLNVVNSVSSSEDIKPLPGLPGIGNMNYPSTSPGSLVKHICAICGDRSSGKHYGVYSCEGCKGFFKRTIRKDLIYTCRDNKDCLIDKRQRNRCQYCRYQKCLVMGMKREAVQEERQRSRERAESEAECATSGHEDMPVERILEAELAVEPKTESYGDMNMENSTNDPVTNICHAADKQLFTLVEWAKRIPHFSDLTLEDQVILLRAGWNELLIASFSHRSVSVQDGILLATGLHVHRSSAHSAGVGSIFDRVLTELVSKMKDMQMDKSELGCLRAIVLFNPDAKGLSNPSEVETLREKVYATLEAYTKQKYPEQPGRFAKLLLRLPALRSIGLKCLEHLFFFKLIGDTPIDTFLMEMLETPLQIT
The assay is described as follows: Agonist activity against human RXRgamma in human HEK293T cells co-expressing pFR/pRL-Luc assessed as receptor activation at 10 uM incubated for 14 to 16 hrs by hybrid reporter gene assay relative to bexarotene. The assay is classed as cell-based. The conditions noted are these: filed as agonist, time 14-16 hrs. The procedure, abridged: as §1

Assay [5] concerns the target T5, Peroxisome proliferator-activated receptor delta (Homo sapiens) (UniProt Q03181).
T5 sequence (whole entry): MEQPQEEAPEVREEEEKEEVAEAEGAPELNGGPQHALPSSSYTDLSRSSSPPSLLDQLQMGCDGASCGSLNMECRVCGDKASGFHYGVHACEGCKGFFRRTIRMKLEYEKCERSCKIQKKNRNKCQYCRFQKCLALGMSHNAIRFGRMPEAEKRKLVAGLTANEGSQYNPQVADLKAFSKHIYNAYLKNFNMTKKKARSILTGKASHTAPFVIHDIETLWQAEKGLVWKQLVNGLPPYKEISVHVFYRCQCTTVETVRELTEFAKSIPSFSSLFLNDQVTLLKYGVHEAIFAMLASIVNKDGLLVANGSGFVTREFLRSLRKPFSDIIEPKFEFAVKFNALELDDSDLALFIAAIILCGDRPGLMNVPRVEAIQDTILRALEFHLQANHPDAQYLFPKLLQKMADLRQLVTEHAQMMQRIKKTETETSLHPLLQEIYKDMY
Kind of assay: Agonist activity against human PPARdelta in human HEK293T cells co-expressing pFR/pRL-Luc assessed as receptor activation at 10 uM incubated for 14 to 16 hrs by hybrid reporter gene assay relative to bexarotene. Particulars: filed as agonist, time 14-16 hrs. The format is cell-based. The procedure, abridged:
as §1

Each structure is given as a SMILES string.

By IC50 is commonly meant the point on the concentration scale where inhibition reaches its midpoint. For `O=C(O)CCCc1cc(-c2cc(Cl)cc(Cl)c2)n(-c2ccccc2)n1`, in the assay with HepG2, the IC50 is above 100 µM. Moreover, the Activity was 1% in assay [1]; 2% in assay [2]; 1% in assay [3]; 27% in assay [4]; 1% in assay [5].

Values taken from ChEMBL document CHEMBL4834419 (J Med Chem, 2021).
